Results published in ChEMBL document CHEMBL1148267, “Synthesis and biological activity of a novel squalene epoxidase inhibitor, FR194738” (Bioorg Med Chem Lett, 2004).

Key:
[1] = test system: Canis familiaris; assay: Compound was evaluated for artherogenic index in plasma lipoprotein cholesterol level (LDL cholesterol / HDL cholesterol) at a dose of 32 mg/kg/day; assay type: ADME, organism-based, Canis lupus familiaris; details: dog, in vivo
Summary of the method: (§1)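 Male beagle dogs (9–11 kg, n=3) dosed orally twice daily for 28 days, at 3.2, 10 or 32 mg/kg/day. On day 14, serum lipoprotein fractions were separated by ultracentrifugation. LDL and HDL cholesterol were measured enzymatically and expressed as % change. Atherogenic index was taken as the LDL/HDL ratio.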

[2] = test system: Canis familiaris; assay: Compound was evaluated for change in the effect of plasma lipoprotein cholesterol level (HDL) at a dose of 10 mg/kg/day; assay type: ADME, organism-based, Canis lupus familiaris; details: dog, in vivo; summary of the method: as §1
[3] = species: Homo sapiens; assay: In vitro inhibitory activity was evaluated against human squalence epoxidase; assay type: functional
Summary of the method: (§2)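 Source of enzyme: dog or rat liver microsomes, or HepG2 cell homogenate for human, solubilized in 2% Triton X-100. Each was incubated with AMO-1680, FAD, NADPH, EDTA, [³H]squalene and drug for 90 min at 37 °C. The reaction was stopped with ethanolic KOH. Non-saponifiable lipids were separated by silica TLC and 2,3-oxidosqualene radioactivity was counted to give IC50.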

[4] = Compound was evaluated for maximum concentration (Cmax) in suspension of 0.5% methylcellulose at a dose of 10 mg/kg in rat; assay type: ADME, organism-based; set-up: dose 10 mg/kg; details: in vivo
Summary of the method: (§3)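 Rats dosed orally with a single 10 mg/kg dose, given as a suspension in 0.5% methylcellulose. Plasma was sampled to derive Cmax, Tmax, AUC over 0–8 h and bioavailability.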

[5] = Compound was evaluated for area under the curve (0-8 h); assay type: ADME, organism-based; set-up: time < 8 hr; details: rat, in vivo; summary of the method: as §3
[6] = Compound was evaluated for maximum time(Tmax) in suspension of 0.5% methylcellulose at a dose of 10 mg/kg in rat; assay type: ADME, organism-based; set-up: dose 10 mg/kg; details: in vivo; summary of the method: as §3
[7] = test system: Canis familiaris; assay: Compound was evaluated for change in the effect of plasma lipoprotein cholesterol level (HDL) at a dose of 3.2 mg/kg/day; assay type: ADME, organism-based, Canis lupus familiaris; details: dog, in vivo; summary of the method: as §1
[8] = Bioavailability in rat; assay type: ADME, organism-based; details: in vivo; summary of the method: as §3
[9] = test system: Canis familiaris; assay: Compound was evaluated for artherogenic index in plasma lipoprotein cholesterol level (LDL cholesterol / HDL cholesterol) at a dose of 3.2 mg/kg/day; assay type: ADME, organism-based, Canis lupus familiaris; details: dog, in vivo; summary of the method: as §1
[10] = test system: Canis familiaris; assay: Compound was evaluated for artherogenic index in plasma lipoprotein cholesterol level (LDL cholesterol / HDL cholesterol) at a dose of 10 mg/kg/day; assay type: ADME, organism-based, Canis lupus familiaris; details: dog, in vivo; summary of the method: as §1
[11] = test system: Canis familiaris; assay: Compound was evaluated for change in the effect of plasma lipoprotein cholesterol level (HDL) at a dose of 32 mg/kg/day; assay type: ADME, organism-based, Canis lupus familiaris; details: dog, in vivo; summary of the method: as §1
[12] = species: Rattus norvegicus; assay: In vitro inhibitory activity was evaluated against rat squalence epoxidase; assay type: functional; summary of the method: as §2
[13] = test system: Canis familiaris; assay: Compound was evaluated for change in the effect of plasma lipoprotein cholesterol level (LDL) at a dose of 32 mg/kg/day; assay type: ADME, organism-based, Canis lupus familiaris; details: dog, in vivo; summary of the method: as §1
[14] = Partition coefficient (logP); assay type: physicochemical; details: octanol/water
[15] = species: Canis familiaris; assay: In vitro inhibitory activity was evaluated against dog squalence epoxidase; assay type: functional, Canis lupus familiaris; summary of the method: as §2
[16] = test system: Canis familiaris; assay: Compound was evaluated for change in the effect of plasma lipoprotein cholesterol level (LDL) at a dose of 10 mg/kg/day; assay type: ADME, organism-based, Canis lupus familiaris; details: dog, in vivo; summary of the method: as §1
[17] = test system: Canis familiaris; assay: Compound was evaluated for change in the effect of plasma lipoprotein cholesterol level (LDL) at a dose of 3.2 mg/kg/day; assay type: ADME, organism-based, Canis lupus familiaris; details: dog, in vivo; summary of the method: as §1
[18] = test system: HepG2; assay: In vitro inhibitory activity was evaluated on cholesterol biosynthesis in HepG2 cells; assay type: functional, cell-based; details: Homo sapiens
Summary of the method: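 HepG2 cells were kept overnight in 10% human lipoprotein-deficient serum, then preincubated 1 h with drug. [¹⁴C]acetate was added for 2 h. Cells were lysed and saponified with ethanolic KOH. Digitonin was added to the non-saponifiable lipids, and radioactivity of the digitonin-coprecipitable sterols was counted to give IC50.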

Question: Which Activity [1] does the source give for `CCN(C/C=C/C#CC(C)(C)C)Cc1cccc(OCC(C)(C)OCc2ccsc2)c1.Cl` here?
Answer: -47%

Question: What about the HDL [2] of the same compound?
Answer: -14%

Question: And the IC50 [3]?
Answer: 9.8 nM

Question: What about the Cmax [4] of the same compound?
Answer: 486 ng/mL

Question: What about the AUC(0-t) at 8 h [5] of the same compound?
Answer: 1870 ng·h/mL

Question: What about the Tmax [6] of the same compound?
Answer: 1.17 h

Question: What about the HDL [7] of the same compound?
Answer: 0%

Question: And the bioavailability [8]?
Answer: 32.9%

Question: What about the Activity [9] of the same compound?
Answer: -2%

Question: What about the Activity [10] of the same compound?
Answer: -38%

Question: And the HDL [11]?
Answer: -27%

Question: What about the IC50 [12] of the same compound?
Answer: 25 nM

Question: And the LDL [13]?
Answer: -61%

Question: What about the logP [14] of the same compound?
Answer: 7.3

Question: What about the IC50 [15] of the same compound?
Answer: 14 nM

Question: And the LDL [16]?
Answer: -47%

Question: And the LDL [17]?
Answer: -2%

Question: Which IC50 ([3]; Homo sapiens) does the source give for `CCN(C/C=C/C#CC(C)(C)C)Cc1cccc(OCC(CC)(CC)OCc2ccsc2)c1` here?
Answer: 120 nM

Question: And the logP ([14]; read-out: logP)?
Answer: 8.36

Question: For `C=CCC(CC=C)(COc1cccc(CN(CC)C/C=C/C#CC(C)(C)C)c1)OCc1ccsc1`, which IC50 ([3]; Homo sapiens) is on record?
Answer: 160 nM

Question: And the logP ([14]; read-out: logP)?
Answer: 8.45

Question: What does the source list for `CCN(C/C=C/C#CC(C)(C)C)Cc1cccc(OCC(C)(C)OCc2ccsc2)c1`?
Answer: IC50 ([3]; Homo sapiens): 5.4 nM; logP ([14]; read-out: logP): 7.3; IC50 [15]: 34 nM

Question: For `CC(C)n1c(/C=C/[C@H](O)C[C@H](O)CC(=O)O)c(-c2ccc(F)cc2)c2ccccc21` [FLUVASTATIN], which IC50 [18] is on record?
Answer: 28 nM

Question: For `CCN(C/C=C/C#CC(C)(C)C)Cc1cccc(OCC(C)(C)OC(=O)c2ccsc2)c1`, which IC50 ([3]; Homo sapiens) is on record?
Answer: 23 nM

Question: And the logP ([14]; read-out: logP)?
Answer: 7.48

Question: What about the IC50 ([15]; Canis lupus familiaris) of the same compound?
Answer: 370 nM

Question: For `CCC(C)(C)C(=O)O[C@H]1C[C@@H](C)C=C2C=C[C@H](C)[C@H](CC[C@@H]3C[C@@H](O)CC(=O)O3)[C@H]21` [SIMVASTATIN], which IC50 [18] is on record?
Answer: 40 nM

Question: Which results are given for `CN(C/C=C/C#CC(C)(C)C)Cc1cccc(OCC(C)(C)OCc2ccsc2)c1`?
Answer: IC50 ([3]; Homo sapiens): 11 nM; logP ([14]; read-out: logP): 6.78; IC50 ([15]; Canis lupus familiaris): 77 nM

Question: Which results are given for `CCN(C/C=C/C#CC(C)(C)C)Cc1cccc(OCCOCc2ccsc2)c1`?
Answer: IC50 ([3]; Homo sapiens): 25 nM; logP ([14]; read-out: logP): 6.6; IC50 ([15]; Canis lupus familiaris): 230 nM

Question: With `CCN(C/C=C/C#CC(C)(C)C)Cc1cccc(OCc2cc(-c3ccsc3)cs2)c1` as the compound, how does the IC50 ([3]; Homo sapiens) read?
Answer: 7.2 nM

Question: And the Cmax [4]?
Answer: 329 ng/mL

Question: And the AUC(0-t) at 8 h [5]?
Answer: 1390 ng·h/mL

Question: And the Tmax [6]?
Answer: 1.67 h

Question: And the bioavailability [8]?
Answer: 16.5%

Question: What about the IC50 [12] of the same compound?
Answer: 36 nM

Question: And the logP ([14]; read-out: logP)?
Answer: 8.19

Question: And the IC50 ([15]; Canis lupus familiaris)?
Answer: 43 nM

Question: For `CCCN(C/C=C/C#CC(C)(C)C)Cc1cccc(OCC(C)(C)OCc2ccsc2)c1`, which IC50 ([3]; Homo sapiens) is on record?
Answer: 31 nM

Question: And the logP ([14]; read-out: logP)?
Answer: 7.83

Question: What about the IC50 ([15]; Canis lupus familiaris) of the same compound?
Answer: 51 nM
